Data taken from ChEMBL document CHEMBL1155468, “Syntheses and evaluation of anticonvulsant profile and teratogenicity of novel amide derivatives of branched aliphatic carboxylic acids with 4-aminobenzensulfonamide” (J Med Chem, 2010).
The source made the active and inactive calls. The calls are words filed in the database; no cut-off is given here.

Experiments:
[1] = test system: Mus musculus; assay: Anticonvulsant activity in CF1 albino mouse assessed as inhibition of maximal electroshock-induced seizures at 30 mg/kg, ip after 4 hrs; type: functional, organism-based; set-up: dose 30 mg/kg
Summary of the method: (§1)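 Test compounds suspended in 0.5% methylcellulose and given ip to adult male CF no. 1 albino mice (18-25 g) at 0.01 mL/g body weight before maximal electroshock challenge.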

[2] = test system: Mus musculus; assay: Anticonvulsant activity in CF1 albino mouse assessed as inhibition of subcutaneous pentylenetetrazole-induced seizures at 100 mg/kg, ip after 4 hrs; type: functional, organism-based; set-up: dose 100 mg/kg
Summary of the method: (§2)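 Adult male CF no. 1 albino mice (18-25 g) dosed ip with compound suspended in 0.5% methylcellulose (0.01 mL/g). Convulsant: pentylenetetrazol dissolved in 0.9% saline as a 0.85% solution for mice, given subcutaneously.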

[3] = test system: Mus musculus; assay: Neurotoxicity in CF1 albino mouse assessed as motor impairment at 30 mg/kg, ip after 0.5 hrs; type: toxicity, organism-based; set-up: dose 30 mg/kg, route intraperitoneal; settings: in vivo
[4] = test system: Rattus norvegicus; assay: Neurotoxicity in Sprague-Dawley rat assessed as motor impairment at 30 mg/kg, po after 0.25 to 4 hrs; settings: in vivo
[5] = test system: Mus musculus; assay: Anticonvulsant activity in CF1 albino mouse assessed as inhibition of subcutaneous pentylenetetrazole-induced seizures at 30 mg/kg, ip after 0.5 hrs; type: functional, organism-based; set-up: dose 30 mg/kg; summary of the method: as §2
[6] = test system: Mus musculus; assay: Neurotoxicity in CF1 albino mouse assessed as motor impairment at 30 mg/kg, ip after 4 hrs; type: toxicity, organism-based; set-up: dose 30 mg/kg, route intraperitoneal; settings: in vivo
[7] = test system: Mus musculus; assay: Anticonvulsant activity in CF1 albino mouse assessed as inhibition of subcutaneous pentylenetetrazole-induced seizures at 100 mg/kg, ip after 0.5 hrs; type: functional, organism-based; set-up: dose 100 mg/kg; summary of the method: as §2
[8] = test system: Mus musculus; assay: Anticonvulsant activity in CF1 albino mouse assessed as inhibition of subcutaneous pentylenetetrazole-induced seizures at 300 mg/kg, ip after 0.5 hrs; type: functional, organism-based; set-up: dose 300 mg/kg; summary of the method: as §2
[9] = test system: Mus musculus; assay: Neurotoxicity in CF1 albino mouse assessed as motor impairment at 300 mg/kg, ip after 0.5 hrs; type: toxicity, organism-based; set-up: dose 300 mg/kg, route intraperitoneal; settings: in vivo
[10] = test system: Mus musculus; assay: Anticonvulsant activity in CF1 albino mouse assessed as inhibition of maximal electroshock-induced seizures at 300 mg/kg, ip after 4 hrs; type: functional, organism-based; set-up: dose 300 mg/kg; summary of the method: as §1
[11] = test system: Rattus norvegicus; assay: Anticonvulsant activity in Sprague-Dawley rat assessed as inhibition of maximal electroshock-induced seizures at 30 mg/kg, po after 4 hrs
[12] = test system: Mus musculus; assay: Anticonvulsant activity in CF1 albino mouse assessed as inhibition of maximal electroshock-induced seizures at 300 mg/kg, ip after 0.5 hrs; type: functional, organism-based; set-up: dose 300 mg/kg; summary of the method: as §1
[13] = test system: Mus musculus; assay: Anticonvulsant activity in CF1 albino mouse assessed as inhibition of maximal electroshock-induced seizures at 100 mg/kg, ip after 4 hrs; type: functional, organism-based; set-up: dose 100 mg/kg; summary of the method: as §1
[14] = test system: Rattus norvegicus; assay: Anticonvulsant activity in Sprague-Dawley rat assessed as inhibition of maximal electroshock-induced seizures at 30 mg/kg, po after 2 hrs
[15] = test system: Mus musculus; assay: Anticonvulsant activity in CF1 albino mouse assessed as inhibition of maximal electroshock-induced seizures at 100 mg/kg, ip after 0.5 hrs; type: functional, organism-based; set-up: dose 100 mg/kg; summary of the method: as §1
[16] = test system: Rattus norvegicus; assay: Anticonvulsant activity in Sprague-Dawley rat assessed as inhibition of maximal electroshock-induced seizures at 30 mg/kg, po after 1 hr
[17] = test system: Mus musculus; assay: Neurotoxicity in CF1 albino mouse assessed as motor impairment at 100 mg/kg, ip after 0.5 hrs; type: toxicity, organism-based; set-up: dose 100 mg/kg, route intraperitoneal; settings: in vivo
[18] = test system: Rattus norvegicus; assay: Anticonvulsant activity in Sprague-Dawley rat assessed as inhibition of maximal electroshock-induced seizures at 30 mg/kg, po after 30 mins
[19] = test system: Mus musculus; assay: Anticonvulsant activity in CF1 albino mouse assessed as inhibition of subcutaneous pentylenetetrazole-induced seizures at 30 mg/kg, ip after 4 hrs; type: functional, organism-based; set-up: dose 30 mg/kg; summary of the method: as §2
[20] = test system: Mus musculus; assay: Neurotoxicity in CF1 albino mouse assessed as motor impairment at 300 mg/kg, ip after 4 hrs; type: toxicity, organism-based; set-up: dose 300 mg/kg, route intraperitoneal; settings: in vivo
[21] = test system: Mus musculus; assay: Neurotoxicity in CF1 albino mouse assessed as motor impairment at 100 mg/kg, ip after 4 hrs; type: toxicity, organism-based; set-up: dose 100 mg/kg, route intraperitoneal; settings: in vivo
[22] = test system: Mus musculus; assay: Anticonvulsant activity in CF1 albino mouse assessed as inhibition of subcutaneous pentylenetetrazole-induced seizures at 300 mg/kg, ip after 4 hrs; type: functional, organism-based; set-up: dose 300 mg/kg; summary of the method: as §2
[23] = test system: Mus musculus; assay: Anticonvulsant activity in CF1 albino mouse assessed as inhibition of maximal electroshock-induced seizures at 30 mg/kg, ip after 0.5 hrs; type: functional, organism-based; set-up: dose 30 mg/kg; summary of the method: as §1
[24] = test system: Rattus norvegicus; assay: Anticonvulsant activity in Sprague-Dawley rat assessed as inhibition of maximal electroshock-induced seizures at 30 mg/kg, po after 15 mins
[25] = species on record: Rattus norvegicus; assay: Protective index, ratio of TD50 for rat to ED50 for maximal electroshock-induced rat seizure model
[26] = test system: Rattus norvegicus; assay: Anticonvulsant activity in po dosed rat assessed as inhibition of maximal electroshock-induced seizures

Row | Compound | Activity [1] | Activity [2] | Activity [3] | Activity [4] | Activity [5] | Activity [6] | Activity [7] | Activity [8] | Activity [9] | Activity [10] | Activity [12] | Activity [15] | Activity [17] | Activity [18] | Activity [19] | Activity [20] | Activity [21] | Activity [22] | Activity [23] | Activity [24] | also measured
1 | CCCC(C(=O)Nc1ccc(S(N)(=O)=O)cc1)C(C)(C)C (configuration not stated) | inactive | inactive | Non-toxic | Non-toxic | inactive | Non-toxic | inactive | inactive | Non-toxic | inactive | inactive | inactive | Non-toxic | inactive | inactive | Non-toxic | Non-toxic | inactive | inactive |  | Activity [11]: inactive; Activity [13]: inactive; Activity [14]: inactive; Activity [16]: inactive
2 | CC(C)(C)CC(=O)NCc1ccc(S(N)(=O)=O)cc1 | inactive | inactive | Non-toxic | Non-toxic | inactive | Non-toxic | inactive | inactive | Non-toxic | Active | inactive | inactive | Non-toxic | inactive | inactive | Non-toxic | Non-toxic | inactive | inactive | inactive | 
3 | CCC(C(=O)Nc1ccc(S(N)(=O)=O)cc1)C(C)(C)C (configuration not stated) | inactive | inactive | Non-toxic | Non-toxic | inactive | Non-toxic | inactive | inactive | Non-toxic | Active | inactive | inactive | Non-toxic | inactive | inactive | Non-toxic | Non-toxic | inactive | inactive | inactive | Activity [16]: inactive
4 | CCC(C)C(C(=O)Nc1ccc(S(N)(=O)=O)cc1)C(C)C (configuration not stated) | inactive | inactive | Non-toxic | Non-toxic | inactive | Non-toxic | inactive | inactive | Non-toxic | inactive | inactive | inactive | Non-toxic | inactive | inactive | Non-toxic | Non-toxic | inactive | inactive | inactive | Activity [11]: inactive; Activity [13]: inactive; Activity [14]: inactive
5 | CCCC(CCC)C(=O)Nc1nnc(S(N)(=O)=O)s1 |  |  |  |  |  |  |  |  |  |  |  |  |  |  |  |  |  |  |  |  | Ratio TD50/ED50 [25]: >50
6 | CC(C)C(C(=O)Nc1ccc(S(N)(=O)=O)cc1)C(C)(C)C (configuration not stated) | inactive | inactive | Non-toxic | Non-toxic | inactive | Non-toxic | inactive | inactive | Non-toxic | Active | inactive |  | Non-toxic | inactive | inactive | Non-toxic | Non-toxic | inactive | inactive | inactive | Activity [13]: Active; Activity [14]: inactive; Activity [16]: inactive; Ratio TD50/ED50 [25]: >27.7; ED50 [26]: 18 mg/kg
